pIC50, pKi: −log10 of the molar value. Each block holds one compound with its values, some of them ahead of it. Activity calls are given as the source filed them. No cut-off for these calls is given here.
Key:
Pyruvate kinase PKM [1] = biological target: T1, Pyruvate kinase PKM (Homo sapiens, UniProt P14618); test: Binding affinity to recombinant human PKM2 at C424 residue expressed in Escherichia coli BL21 after 60 mins by Western blot method
Target sequence in this assay (P14618 2-531 limits assumed): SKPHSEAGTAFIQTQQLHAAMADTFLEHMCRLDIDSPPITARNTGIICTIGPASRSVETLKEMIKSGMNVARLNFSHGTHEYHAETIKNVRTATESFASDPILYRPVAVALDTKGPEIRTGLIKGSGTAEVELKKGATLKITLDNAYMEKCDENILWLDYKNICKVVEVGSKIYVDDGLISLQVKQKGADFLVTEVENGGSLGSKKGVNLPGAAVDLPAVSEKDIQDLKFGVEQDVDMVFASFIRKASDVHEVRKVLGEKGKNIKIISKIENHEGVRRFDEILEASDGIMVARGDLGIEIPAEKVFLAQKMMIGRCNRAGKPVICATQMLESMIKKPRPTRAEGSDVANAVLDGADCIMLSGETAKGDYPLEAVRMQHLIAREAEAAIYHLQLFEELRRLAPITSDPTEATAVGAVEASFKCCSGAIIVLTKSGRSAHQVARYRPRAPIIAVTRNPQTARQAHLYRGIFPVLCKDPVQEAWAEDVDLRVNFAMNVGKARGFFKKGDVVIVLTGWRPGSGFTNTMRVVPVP

[2] = test system: Pyruvate kinase PKM (Homo sapiens), P14618 [C424S]; test: Binding affinity to recombinant human PKM2 C424S mutant expressed in Escherichia coli BL21 after 60 mins by Western blot method
Chain of Pyruvate kinase PKM (Homo sapiens), P14618 [C424S] (P14618 whole entry C424S): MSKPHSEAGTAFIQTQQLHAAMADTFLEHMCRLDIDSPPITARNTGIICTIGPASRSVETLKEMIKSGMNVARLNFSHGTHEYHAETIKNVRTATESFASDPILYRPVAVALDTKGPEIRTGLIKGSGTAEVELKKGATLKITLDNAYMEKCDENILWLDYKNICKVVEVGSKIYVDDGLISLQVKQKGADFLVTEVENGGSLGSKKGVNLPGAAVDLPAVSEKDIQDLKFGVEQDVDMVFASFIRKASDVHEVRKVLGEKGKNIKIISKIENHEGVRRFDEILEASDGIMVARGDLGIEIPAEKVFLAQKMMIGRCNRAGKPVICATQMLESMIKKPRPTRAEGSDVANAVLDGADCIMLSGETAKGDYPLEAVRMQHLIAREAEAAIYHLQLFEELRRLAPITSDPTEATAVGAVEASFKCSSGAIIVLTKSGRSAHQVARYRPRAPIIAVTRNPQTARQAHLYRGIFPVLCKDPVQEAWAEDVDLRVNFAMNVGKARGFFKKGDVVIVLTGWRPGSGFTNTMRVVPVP

Pyruvate kinase PKM [3] = biological target: T1, Pyruvate kinase PKM; test: Binding affinity to recombinant human PKM2 expressed in Escherichia coli BL21 after overnight incubation by Western blot method
Procedure, shortened: (§1)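 Recombinant PKM1 or PKM2 incubated overnight at 4 °C with biotinylated probe. Biotin adduct detected by Western blot with streptavidin-HRP; loading checked by anti-PKM1/PKM2 blot. Repeated at least three times.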
Target sequence in this assay (P14618 2-531 limits assumed): as the sequence (P14618 2-531 limits assumed) above

Pyruvate kinase PKM [4] = biological target: T1, Pyruvate kinase PKM; test: Irreversible binding affinity to recombinant human PKM2 expressed in Escherichia coli BL21 assessed as ratio of Kact to Ki
Procedure, shortened: (§2)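 PKM2 (0.25 μM) incubated with biotinylated probe (20 μM, and other concentrations) for varying times. Time-dependent binding curves fitted for observed rate constants (Kobs) at each concentration. Kobs plotted against concentration to derive kact and Ki under an irreversible-binding model.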
Target sequence in this assay (P14618 2-531 limits assumed): as above

Pyruvate kinase PKM [5] = biological target: T1, Pyruvate kinase PKM; test: Binding affinity to PKM2 in human HL60 cells at 20 uM after overnight incubation in presence of 200 to 400 uM MCL by silver staining-based streptavidin-agarose pull-down assay; type: cell-based
Procedure, shortened: (§3)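 HL60 lysate incubated overnight at 4 °C with biotinylated probe, with or without excess free parent compound for competition. Pull-down on streptavidin-agarose, then SDS-PAGE with silver staining, or Western blot with anti-PKM2. Repeated at least three times.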
Target sequence in this assay (P14618 2-531 limits assumed): as above

Pyruvate kinase PKM [6] = biological target: T1, Pyruvate kinase PKM; test: Binding affinity to PKM2 in human HL60 cells at 20 uM after overnight incubation by Western blot method; type: cell-based; procedure, shortened: as §3
Target sequence in this assay (P14618 2-531 limits assumed): as above

Pyruvate kinase PKM [7] = biological target: T1, Pyruvate kinase PKM; test: Irreversible binding affinity to recombinant human PKM2 expressed in Escherichia coli BL21; procedure, shortened: as §2
Pyruvate kinase PKM [8] = biological target: T1, Pyruvate kinase PKM; test: Binding affinity to recombinant human PKM1 expressed in Escherichia coli BL21 after overnight incubation by Western blot method; procedure, shortened: as §1
Target sequence in this assay (P14618 2-531 limits assumed): as above

Pyruvate kinase PKM [9] = biological target: T1, Pyruvate kinase PKM; test: Irreversible binding affinity to recombinant human PKM2 expressed in Escherichia coli BL21 at 20 uM incubated for 2 to 150 mins; procedure, shortened: as §2
Pyruvate kinase PKM [10] = biological target: T1, Pyruvate kinase PKM; test: Binding affinity to PKM2 in human HL60 cells at 20 uM after overnight incubation by silver staining-based streptavidin-agarose pull-down assay; type: cell-based; procedure, shortened: as §3
HL-60 [11] = test: Antitumor activity against human HL60 cells xenografted in zebrafish embryo assessed as inhibition of cell proliferation at 200 ug/ml measured after 3 days of incubation by CM-Dil staining-based microscopic method relative to control; type: functional
Procedure, shortened: (§4)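 HL60 cells labelled with CM-Dil; about 300 cells injected into yolk sac of embryos at 2 dpf. Embryos kept in compound (1, 3, 10 μg/mL), cytarabine 200 μg/mL or saline for 3 days. Embryos showing dissemination counted by microscopy, 15 larvae per group. Average ± SD of three independent assays; unpaired Student's t test.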

HL-60 [12] = test: Antitumor activity against human HL60 cells xenografted in zebrafish embryo assessed as inhibition of cell migration at 200 ug/ml measured after 3 days of incubation by CM-Dil staining-based microscopic method relative to control; type: functional; procedure, shortened: as §4
HL-60 [13] = test: Antiproliferative activity against human HL60 cells at 5 to 20 uM after 24 hrs in presence of shControl by MTT assay; type: functional, cell-based
Procedure, shortened: (§5)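 HL60 transduced with lentiviral shPKM2 or shControl (5 μg/mL Polybrene), selected 72 h in 1 μg/mL puromycin. Stable lines treated with compound or DMSO for 24 h, then viability assayed.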

HL-60 [14] = test: Effect on PKM2 levels in human HL60 cells at 2.5 to 10 uM after 20 hrs by Western blot method; type: functional, cell-based
HL-60 [15] = test: Antiproliferative activity against human HL60 cells at 5 to 20 uM after 24 hrs in presence of shPKM2 by MTT assay; type: functional, cell-based; procedure, shortened: as §5
HL60/ADR = test: Antiproliferative activity against human HL60/ADR cells after 48 hrs by MTT assay; type: functional, cell-based
Procedure, shortened: (§6)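 Cells exposed to a range of concentrations for 48 h; proliferation by MTT. Mean ± SEM of six independent experiments. Resistant lines (HL-60/ADR, K562/ADR) held in ADR (printed as 1 μmol/mL) for 10–28 days, then 10 days drug-free before use. SW1990 and SH-SY5Y in DMEM + 10% FBS; leukemia lines in medium with 12% FBS. Vehicle 0.1% DMSO.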

[16] = Toxicity in zebrafish embryo xenografted with human HL60 cells assessed as mortality at 20 ug/ml relative to control; type: organism-based, Danio rerio; conditions: read-out: Activity
Procedure, shortened: (§7)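 Zebrafish embryos at 2 dpf were injected in the yolk sac with about 300 HL60 cells prelabelled with CM-Dil. Nine injected groups were then exposed to drug at a range of dosages for 3 days, with saline as the negative control. Survival and mortality were scored against the control group, and treated versus control animals were compared by Kaplan–Meier analysis.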

HL-60 [17] = test: Antitumor activity against human HL60 cells xenografted in zebrafish embryo assessed as inhibition of cell migration at 10 ug/ml measured after 3 days of incubation by CM-Dil staining-based microscopic method relative to control; type: functional; procedure, shortened: as §4
HL-60 [18] = test: Antiproliferative activity against human HL60 cells after 48 hrs by MTT assay; type: functional, cell-based; procedure, shortened: as §6
SW1990 = test: Antiproliferative activity against human SW1990 cells after 48 hrs by MTT assay; type: functional, cell-based; procedure, shortened: as §6
[19] = Toxicity in zebrafish embryo xenografted with human HL60 cells assessed as survival rate at <= 10 ug/ml treated for 3 days relative to control; type: organism-based, Danio rerio; procedure, shortened: as §7
HL-60 [20] = test: Antitumor activity against human HL60 cells xenografted in zebrafish embryo assessed as inhibition of cell proliferation at 10 ug/ml measured after 3 days of incubation by CM-Dil staining-based microscopic method relative to control; type: functional; procedure, shortened: as §4
K562 = test: Antiproliferative activity against human K562 cells after 48 hrs by MTT assay; type: functional, cell-based; procedure, shortened: as §6
K562/Adr = test: Antiproliferative activity against human K562/ADR cells after 48 hrs by MTT assay; type: functional, cell-based; procedure, shortened: as §6
Homo sapiens = organism: Homo sapiens; test: (§8) Antiproliferative activity against human K562/G cells after 48 hrs by MTT assay; type: functional, cell-based; procedure, shortened: as §6
[21] = as §8; type: functional, cell-based; conditions: K562, 48 h; procedure, shortened: as §6
HL-60 [22] = test: Antitumor activity against human HL60 cells xenografted in zebrafish embryo assessed as decrease in cell dissemination measured after 3 days of incubation by CM-Dil staining-based microscopic method; type: functional; procedure, shortened: as §4
SH-SY5Y = test: Antiproliferative activity against human SH-SY5Y cells after 48 hrs by MTT assay; type: functional, cell-based; procedure, shortened: as §6

- Activity (Pyruvate kinase PKM [1]): Active
- Activity [2]: inactive
- Activity (Pyruvate kinase PKM [3]): Active
- Ratio (Pyruvate kinase PKM [4]): 1.03 ×10⁴ /M/s
- Activity (Pyruvate kinase PKM [5]): inactive
- Activity (Pyruvate kinase PKM [6]): Active
- Kact (Pyruvate kinase PKM [7]): 0.031 min⁻¹
- pKi (Pyruvate kinase PKM [7]): 7.30
- Activity (Pyruvate kinase PKM [8]): inactive
- K (Pyruvate kinase PKM [9]): 0.033 min⁻¹
- Activity (Pyruvate kinase PKM [9]; TDE = time-dependent effect): Tde
- Activity (Pyruvate kinase PKM [10]): Active
Compound: C=C1C(=O)O[C@H]2[C@H]1CCC(C)=C1CC[C@@](C)(OC(=O)CCCc3cn(CCOCCOCCOCCNC(=O)CCCC[C@H]4SC[C@H]5NC(=O)N[C@H]54)nn3)[C@@H]12

- Activity (Pyruvate kinase PKM [10]): inactive
Compound: CC1=C2CC[C@@](C)(OC(=O)CCCc3cn(CCOCCOCCOCCNC(=O)CCCC[C@H]4SC[C@H]5NC(=O)N[C@H]54)nn3)[C@@H]2[C@H]2OC(=O)[C@@H](C)[C@@H]2CC1

Compound: Nc1ccn([C@@H]2O[C@H](CO)[C@@H](O)[C@@H]2O)c(=O)n1 [CYTARABINE]
- inhibition (INH) (HL-60 [11]): 43.28%
- inhibition (INH) (HL-60 [12]): 44.04%

Compound: C=C1C(=O)O[C@H]2[C@H]1CCC(C)=C1CC[C@@](C)(O)[C@@H]12
- Activity (HL-60 [13]): Active
- Activity (HL-60 [14]): inactive
- Activity (HL-60 [15]): inactive

Compound: CC1=C2CC[C@@](C)(O)[C@@H]2[C@H]2OC(=O)[C@@H](CN(C)C)[C@@H]2CC1.O=C(O)/C=C/C(=O)O
- Activity (HL60/ADR): Dose-dependent effect
- pIC50 (HL60/ADR): 4.79 to 5.41
- IC90 (HL60/ADR): 16.4 to 54.1 µM
- mortality at 20 ug/ml [16]: 80%
- inhibition (INH) (HL-60 [17]): 58.1%
- Activity (HL-60 [18]): Dose-dependent effect
- pIC50 (HL-60 [18]; HL-60, 48 h): 4.79 to 5.41
- IC90 (HL-60 [18]; HL-60, 48 h): 16.4 to 54.1 µM
- Activity (SW1990): Dose-dependent effect
- pIC50 (SW1990; SW1990, 48 h): 4.79 to 5.41
- IC90 (SW1990; SW1990, 48 h): 16.4 to 54.1 µM
- survival at 72 h [19]: 100%
- inhibition (INH) (HL-60 [20]): 56.44%
- Activity (K562): Dose-dependent effect
- pIC50 (K562; K562, 48 h): 4.79 to 5.41
- IC90 (K562; K562, 48 h): 16.4 to 54.1 µM
- Activity (K562/Adr): Dose-dependent effect
- pIC50 (K562/Adr): 4.79 to 5.41
- IC90 (K562/Adr): 16.4 to 54.1 µM
- Activity (Homo sapiens): Dose-dependent effect
- pIC50 [21]: 4.79 to 5.41
- IC90 [21]: 16.4 to 54.1 µM
- Activity (HL-60 [22]): Dose-dependent effect
- Activity (SH-SY5Y): Dose-dependent effect
- pIC50 (SH-SY5Y): 4.79 to 5.41
- IC90 (SH-SY5Y): 16.4 to 54.1 µM
